BB579 growth dn – reduces growth of yeast BB579 in restrictive medium | S. cerevisiae BB579 growth, OD615, 48 h | AID 804 | inhibition, % at 10 µM | 140,000 compounds, 0.51% hits;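 active = inhibition above a set limit, 3 SD over the mean compound inhibition, cut at about 44% in these data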
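test system = yeast BB579 (DeaD) | buffer or medium = restrictive CSMM-D medium | doses = single compound dose of 10 µM, 0.25% DMSO final | times = 4 h preincubation and 48 h exposure at 30 °C | technique = culture absorbance at 615 nm | benchmarks = amphotericin B 10 µg/mL, positive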
SDO1 yeast rescue – compounds rescuing growth of sdo1-depleted yeast, bone marrow failure model. S. cerevisiae sdo1-depleted JHY4D growth rescue, OD600 30 h; stronger effect = higher value; pdr5 snq2 efflux-pump mutant strain. z-score at 10 µM. 140,000 compounds, 0.21% hits. AID 817;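 active = z-score above 3 at both the 24 hr and the 30 hr optical density reads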;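 also: z-score against mean and SD of all compound wells on the same plate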
PTEN del growth – PTEN-deleted cell growth suppression; 140,000 compounds, 1.2% hits; HCT116 PTEN-null viability, CellTiter-Glo, 60 h; stronger effect = lower value; AID 827; viability, % at 10 µM;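 active = viability at or below a set limit, 4 SD under the median of all tested compounds, cut at about 3.7% in these data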;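 also: PTEN knockout HCT116 line with beta catenin targeted HCT116 as companion control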
Yeast life ext – extends the lifespan of yeast; 130,000 compounds, 0.68% hits; inhibition of the nicotinamide effect, % at 10 µM; AID 775; S. cerevisiae growth with nicotinamide, OD615; deaD strain in restrictive glucose medium;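 active = inhibition above a set limit, placed 3 SD over the median of all compounds, cut at about 26% in these data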;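 also: 0% = nicotinamide-treated wells and 100% = cells grown without nicotinamide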
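System: DeaD-strain S. cerevisiae / Buffer or medium: CSMM-D, restrictive glucose (dextrose) synthetic minimal medium / Probe or stimulus: nicotinamide, 1.5 mM, co-present with compound / Compound: one concentration, 10 µM, DMSO 0.25% / Incubation: 48 h compound exposure at 30 °C, humidified / Technique: optical density (absorbance) at 615 nm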
HCT116 bCat-KO – beta-catenin-lacking colon tumor cell growth suppression | HCT116 beta-catenin knockout viability, CellTiter-Glo, 60 h; stronger effect = lower value | viability, % at 10 µM | 140,000 compounds, 1.5% hits | AID 818;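 active = viability at or under a set limit, the compound median less 4 SD, cut at about 6% in these data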;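 also: 0% = Hyamine 1622 control at 20 µM and 100% = untreated cell control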
SDO1 rescue DR – SDO1-depleted yeast growth rescue confirmation. shares compounds with SDO1 yeast rescue. OD recovery (no concentration beside the values). AID 949. 440 compounds, 44% hits. S. cerevisiae JHY4D (SDO1-depleted) growth rescue, OD600, 30 h; stronger effect = higher value; efflux-deficient strain, SNQ2 and PDR5 mutated;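 active = yeast growth recovered at 30 hours, either rising with dose fitted slope above 0.001 or with average optical density gain above 0.07, some results past the limit were not filed as active; inactive = growth falling with dose or no effect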;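 also: gain in OD600 from 0 h to 30 h averaged across all seven doses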
* marks the source's active call; other numbers are inactive results; . = no result given. The list is not random: actives were taken first. Their share in the collection is about 2.8%.

SMILES	BB579 growth dn	SDO1 yeast rescue	PTEN del growth	Yeast life ext	HCT116 bCat-KO	SDO1 rescue DR
Cc1nc(S(=O)(=O)N2CCOCC2)c(C#N)c(C)c1Cl	1	3.8*	90	-20	74	0.087*
CN1CCN(Cc2nc3c(c(=O)n(C)c(=O)n3C)n2CCCc2ccccc2)CC1	-15	11*	89	-6	85	0.13*
Cc1cc(=O)oc2cc(OCC(=O)NCCc3nc4ccccc4[nH]3)ccc12	-58	0.86	97	-5	86	.
CCC1C(=O)N=C(SCC(=O)Nc2ccccc2)NC1=O (stereo not drawn)	51*	1.1	92	.	96	.
O=C(/C(=C(\[O-])c1ccccc1)[n+]1ccc2ccccc2c1)c1ccccc1	-25	7.9*	81	14	84	0.039
CCOc1ccc(CN(C)CC(=O)Nc2ccc([N+](=O)[O-])cc2Cl)cc1	-14	-0.06	78	-2	87	.
Nc1nc(NC(=O)c2ccco2)nn1-c1ccccc1	8	3.1*	87	.	90	0.048
O=C1Nc2ccccc2SC(c2ccccc2)C1O (stereo not drawn)	-82	0.4	103	-3	98	.
CCOc1ccc(C2CC(c3cccc(OC)c3OC)n3nnnc3N2)cc1Cl (stereo not drawn)	-58	0.53	86	5	83	.
CCOC(=O)C(O)(CC(=O)c1ccc(OC)cc1)C(F)(F)F (stereo not drawn)	-2	1.8	83	.	92	.
O=C(CCCn1c(=O)[nH]c2cc(Cl)ccc2c1=O)NCCC1=CCCCC1	-27	6.7*	102	-6	96	0.091*
CCOc1cc(NC(=O)c2ccco2)c(OCC)cc1NC(=O)c1cc(OC)c(OC)c(OC)c1	-22	1.2	96	5	93	0.068
CC1(C)NC(=O)N(CC(O)CN2C(=O)NC(C)(C)C2=O)C1=O	-17	9.1*	105	-8	109	0.13*
CC12CCC(C(=O)N(NC(=O)c3cccnc3)C1=O)C2(C)C (stereo not drawn)	-2	6.2*	91	2	87	0.058
CCN(CC)CCOc1ccc2c(c1)C(=NO)c1cc(OCCN(CC)CC)ccc1-2	-45	1.6	2.0*	1	1.9*	.
CCCCCn1c(SCCN2CCOCC2)nc2c1c(=O)[nH]c(=O)n2C	-30	1.2	96	-1	96	.
COc1ccc2c(c1)C(=O)[C@@H](O)[C@H](c1ccc(OC)c(Br)c1)O2	-34	0.23	11	0	11	.
CCCCCC/C(=N\NS(C)(=O)=O)c1ccccc1	-58	-0.28	87	-5	96	.
COc1ccc(C(=O)CSc2nnc(Cc3ccccc3)o2)cc1	8	7*	90	-10	88	0.047
COc1ccc(CNc2nc3nc(C)cc(C)n3n2)cc1	-29	-0.2	99	-17	93	.
CCCCCC(=O)Nc1ccc(S(=O)(=O)Nc2nccnc2OC)cc1	1	-0.08	91	-6	84	.
COC(=O)C1=C(C)NC(C)=C(C(=O)OC)C1c1ccccc1[N+](=O)[O-]	-26	-1.7	1.9*	1	1.6*	.
COC(=O)COc1ccc2occ(C(C)=O)c2c1	-81	3.6*	92	-14	103	0.11*
Cc1cc(NC(=O)c2noc3c2CCc2ccccc2-3)n(-c2ccccc2)n1	-30	9.6*	95	-2	100	0.083*
COc1ccc(/C=C2/C(=O)N(Cc3ccccc3)N=C2C)cc1	-56	-0.18	87	27*	93	.
SMILES	BB579 growth dn	SDO1 yeast rescue	PTEN del growth	Yeast life ext	HCT116 bCat-KO	SDO1 rescue DR
Cc1[nH]c2ccccc2c1C(=O)CN1CCN(C2CCCCC2)CC1	-18	9.1*	110	-12	105	0.045
Cn1c(=O)c2c(nc(N3CCCC3)n2CC(O)CO)n(C)c1=O (stereo not drawn)	-4	2.2	98	-7	113	0.097*
COC(=O)C1=C(C)NC(C)=C(C(=O)OC)C1c1ccc(OC(=O)c2ccco2)cc1	-71	10*	97	-6	97	0.079*
CC(=O)N/C(=C\c1ccc(F)cc1)C(=O)OC(C)C	1	3.4*	107	1	96	0.098*
Cc1ccc(Cn2c(CN3CC(C)OC(C)C3)nc3c2c(=O)n(C)c(=O)n3C)cc1 (stereo not drawn)	-27	8.8*	88	6	81	0.057*
Cc1ccc(-c2c[n+](Cc3ccc(Cl)c(Cl)c3)c3n2CCC3)cc1	17	0.53	100	-1	94	.
COc1cc(OC)c(-c2c3cc(O)c(=O)cc-3oc3cc(O)c(O)cc23)cc1OC	4	3.8*	79	9	74	-0.025
COc1ccc(C2C(C#N)=C(N)Oc3c2c(-c2ccccc2)nn3-c2ccccc2)c(OC)c1OC (stereo not drawn)	-34	-0.01	96	2	91	.
Cc1ccc2nc(C(F)OC(F)(F)F)[nH]c2c1 (stereo not drawn)	14	12*	82	-26	78	0.041
Cc1nc(CS(=O)(=O)c2ccccc2)cc(N2CCOCC2)n1	-31	12*	92	-18	101	0.069*
COc1cccc(CNC(=O)C2CCCN(S(=O)(=O)c3cccc4nonc34)C2)c1 (stereo not drawn)	-14	2.8	94	-7	98	0.086*
Cc1cc(N2CCOCC2)nc(SCC(=O)c2ccccc2)n1	-43	0.31	82	-1	91	0.085*
Brc1ccc2oc3c(N4CCOCC4)ncnc3c2c1	-16	-0.06	75	-16	78	.
COc1ccccc1-c1cc(C(=O)NCCN2CCOCC2)no1	-14	1.5	96	-5	102	0.042
Cc1cc(C)n(-c2cccc3cccnc23)n1	-21	-0.22	98	3	106	.
Cc1nc2cc(N3CCN(C)CC3)c(NC(=O)Cc3ccccc3)cc2c(=O)n1Cc1ccccc1	-66	0.17	77	-8	83	.
Cc1nc2nc(C)c(CCC(=O)Nc3ccc4c(c3)OCO4)c(C)n2n1	-12	-0.65	93	2	96	.
CCOC(=O)C1[C@H]2C(=O)N(CCCOC)C[C@]23C=C[C@H]1O3 (stereo partly drawn)	-27	0.8	100	3	97	.
CC1(C)Cc2c(C#N)c(N3CCN(C(=O)c4ccco4)CC3)nc(-c3ccco3)c2CS1	-16	-0.95	74	0	85	.
CCc1cc2c(SCC(=O)c3ccc(C)cc3)ncnc2s1	-43	-0.13	98	.	96	.
Cc1ccc(-c2c3c(nc4sc(C(N)=O)c(N)c24)CCC3)cc1	-3	-1.7	46	-22	61	.
CC(C)(C)C(=O)CC1(O)C(=O)N(Cc2ccccc2)c2ccccc21 (stereo not drawn)	-17	-0.23	99	-9	102	.
CC(C(=O)Nc1cccnc1)N1C(=O)c2ccccc2C1=O (stereo not drawn)	-2	4.1*	95	2	88	0.088*
COc1ccc([C@@H]2[C@@H](C(=O)C(C)(C)C)N3N=Cc4ccccc4[C@@H]3C23C(=O)OC(C)(C)OC3=O)cc1OC	-3	0.04	103	23	87	.

High-throughput results from PubChem.
